Test results from ChEMBL document CHEMBL2346570, “Small-molecule inhibitors of cytokine-mediated STAT1 signal transduction in β-cells with improved aqueous solubility” (J Med Chem, 2013).
In brackets after ≈: the same amount, converted by molar mass. Activity calls are given as the source filed them. The calls are words filed in the database; no cut-off is given here.

What was measured:
[1] = Thermodynamic solubility in PBS at pH 7.4 after 24 hrs by UPLC-MS analysis; format: physicochemical; details: for solubility thermodynamic at 24 h: PBS, pH 7.4, read-out: Therm_solubility
Outline: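 Thermodynamic solubility assay in phosphate buffered saline, pH 7.4.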

INS-1E [2] = assay: Inhibition of JAK1/JAK2 in rat INS-1E cells assessed as inhibition of IFNgamma-induced STAT1 phosphorylation at Tyr701 and Ser727 at 10 uM after 30 mins by Western blotting analysis; format: cell-based
Outline: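 INS-1E β-cells treated with IFN-γ with or without compound for 30 min; STAT1 phosphorylation at Tyr701 and Ser727 assessed by Western blotting.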

INS-1E [3] = assay: Inhibition of IFNgamma-induced JAK1/JAK2 signaling in rat INS-1E cells assessed as STAT1 nuclear translocation at 10 uM after 30 mins by immunofluorescence assay; format: cell-based
Outline: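 IFN-γ-stimulated INS-1E β-cells, with or without compound, for 30 min; cells fixed and STAT1 subcellular (cytoplasm vs nucleus) localization monitored by immunofluorescence imaging.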

[4] = Cytoprotective activity in rat INS-1E cells assessed as suppression of cytokine-induced caspase-3/7 activation after 48 hrs by luminescence assay; format: functional, cell-based
Outline: (§1)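 INS-1E β-cells exposed to a cytokine mixture (IFN-γ at 500 ng/mL; IL-1β and TNF-α lowered 20- and 10-fold from standard levels) with compound for 48 h; caspase-3/7 activation read as apoptosis. IC50 from dose-response in three replicates; maximum activity expressed as % rescue from cytokine-induced caspase-3/7 activation.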

INS-1E [5] = assay: Effect on total STAT1 level in rat INS-1E cells at 10 uM after 30 mins by Western blotting analysis; format: functional, cell-based
[6] = Cytoprotective activity in rat INS-1E cells assessed as suppression of cytokine-induced caspase-3/7 activation after 48 hrs by luminescence assay relative to control; format: functional; outline: as §1

SMILES | solubility thermodynamic at 24 h [1] | IC50 [4] | Therm_solubility ([1]; buffer, pH 7.4, 24 h) | inhibition (INS-1E [2]) | inhibition (INS-1E [3]) | inhibition (INS-1E [5]) | %max [6]
C[C@@H]1CN([C@@H](C)CO)C(=O)c2cccc(NC(=O)Nc3cccc4ccncc34)c2O[C@H]1CN(C)S(=O)(=O)c1ccc2c(c1)OCCO2 | 101 µM (≈ 68.5 µg/mL) | – | – | – | – | – | –
C[C@@H]1CN([C@@H](C)CO)C(=O)c2cccc(NC(=O)Nc3ccnc4ccccc34)c2O[C@H]1CN(C)S(=O)(=O)c1ccc2c(c1)OCCO2 | 30.3 µM (≈ 20.5 µg/mL) | > 20 µM | – | – | – | – | –
C[C@@H]1CN([C@@H](C)CO)C(=O)c2cccc(NC(=O)Nc3cncc4ccccc34)c2O[C@H]1CN(C)S(=O)(=O)c1ccc2c(c1)OCCO2 | 84.9 µM (≈ 57.4 µg/mL) | 4.1 µM | – | – | – | – | 31%
C[C@@H]1CN([C@@H](C)CO)C(=O)c2cccc(NC(=O)N(C)c3cccc4ccccc34)c2O[C@H]1CN(C)S(=O)(=O)c1ccc2c(c1)OCCO2 | 11.2 µM (≈ 7.71 µg/mL) | 4.74 µM | – | – | – | – | 15%
C[C@@H]1CN([C@@H](C)CO)C(=O)c2cccc(NC(=O)NCc3cccc4ccccc34)c2O[C@H]1CN(C)S(=O)(=O)c1ccc2c(c1)OCCO2 | 0.1 µM (≈ 0.0689 µg/mL) | > 20 µM | – | inactive | inactive | inactive | –
C[C@@H]1CN([C@@H](C)CO)C(=O)c2cccc(NC(=O)Nc3cccc4cnccc34)c2O[C@H]1CN(C)S(=O)(=O)c1ccc2c(c1)OCCO2 | 60.5 µM (≈ 40.9 µg/mL) | 4.65 µM | – | – | – | – | 59%

More lines, in order of falling IC50 [4], values ahead:

solubility thermodynamic at 24 h [1] | IC50 [4] | Therm_solubility ([1]; buffer, pH 7.4, 24 h) | SMILES | inhibition (INS-1E [2]) | inhibition (INS-1E [3]) | inhibition (INS-1E [5]) | %max [6]
1.8 µM (≈ 1.22 µg/mL) | 3.26 µM | – | C[C@@H]1CN([C@@H](C)CO)C(=O)c2cccc(NC(=O)Nc3cccc4cccnc34)c2O[C@H]1CN(C)S(=O)(=O)c1ccc2c(c1)OCCO2 | Active | Active | inactive | 69%
– | 1.66 µM | 0.1 µM | C[C@@H]1CN([C@@H](C)CO)C(=O)c2cccc(NC(=O)Nc3cccc4ccccc34)c2O[C@H]1CN(C)S(=O)(=O)c1ccc2c(c1)OCCO2 | Active | Active | inactive | 71%
138 µM (≈ 93.6 µg/mL) | 1.62 µM | – | C[C@@H]1CN([C@@H](C)CO)C(=O)c2cccc(NC(=O)Nc3cccc4ncccc34)c2O[C@H]1CN(C)S(=O)(=O)c1ccc2c(c1)OCCO2 | – | – | – | 41%
0.7 µM (≈ 0.473 µg/mL) | 1.05 µM | – | C[C@@H]1CN([C@@H](C)CO)C(=O)c2cccc(NC(=O)Nc3nccc4ccccc34)c2O[C@H]1CN(C)S(=O)(=O)c1ccc2c(c1)OCCO2 | – | – | – | 21%
